Measurements from PMC3268354 (Bioorganic & Medicinal Chemistry Letters, 2012).

These molecules were tested on cPLA2α (assay: reported cPLA2α inhibition of training and test set compounds). Conditions: assigned from reported activity of training set compounds.
Format: biochemical

Molecule | Class (activity class assigned for HipHop refine model)
CCCCCCCCCCCCCCC(=O)C(=O)NCCCC(=O)O [Compound 1] | Active
Cn1ccnc1SCCCCOc1ccc(OCC(=O)COc2ccc(C(=O)O)cc2)cc1 [Compound 18] | Inactive
O=C(COc1ccc(SCCCCCc2ccccc2)cc1)COc1ccc(C(=O)O)cc1 [Compound 6] | Highly active
O=C(COc1ccc(C(=O)O)cc1)COc1ccc(C(=O)NCCCCc2ccccc2)cc1 [Compound 16] | Inactive
CCCCCCCCCCOc1ccc(OCC(=O)COc2ccc(C(=O)O)cc2)cc1 [Compound 7] | Highly active
O=C(COc1ccc(SCCCCSc2nccs2)cc1)COc1ccc(C(=O)O)cc1 [Compound 14] | Active
CN(CCc1ccccc1)C(=O)CSc1ccc(OCC(=O)COc2ccc(C(=O)O)cc2)cc1 [Compound 17] | Inactive

What follows are molecules tested on cPLA2α-mediated AA release in human monocytes (assay: cPLA2α-mediated AA release in Ca2+-ionophore A23187-stimulated human monocytes). Conditions: human monocytes stimulated with A23187.
Format: cell-based
How it was run: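 Human monocytes were stimulated with Ca2+-ionophore A23187 in the presence of test compound, and arachidonic acid release was measured. Inhibition is expressed as IC50. A reference cPLA2α inhibitor was run as an assay control.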

Molecule | inhibition of AA release
N-{(2S,4R)-4-(biphenyl-2-ylmethyl-isobutyl-amino)-1-[2-(2,4-difluorobenzoyl)-benzoyl]-pyrrolidin-2-ylmethyl}-3-[4-(2,4-dioxothiazolidin-5-ylidenemethyl)-phenyl]acrylamide [Compound 43] | inhibited AA release as expected
